Data as given in ChEMBL document CHEMBL1132135, “Potent, orally absorbed glucagon receptor antagonists” (Bioorg Med Chem Lett, 1999).

Tests used:
[1] = Concentration in plasma (portal) following oral dose in rats at 0.25 hr; type: ADME, organism-based; conditions: rat
How it was run: (§1)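 Fasted male Sprague-Dawley rats (300-400 g) were gavaged at 3.0 mg/kg, using a 0.3 mg/mL solution in 5% PEG-400/5% Tween-80/90% water at 10 mL/kg. At each time point animals were CO2-anesthetized. Portal vein blood was drawn first, then cardiac puncture at sacrifice. Samples were heparinized, held at 0 °C for up to 2 h, then centrifuged. Plasma proteins were precipitated with acetonitrile and analyzed by LC/MS/MS.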

[2] = Concentration in plasma (portal) following oral dose in rats at 1 hr; type: ADME, organism-based; conditions: rat; how it was run: as §1
[3] = Concentration in plasma (portal) following oral dose in rats at 2 hr; type: ADME, organism-based; conditions: rat; how it was run: as §1
[4] = Concentration in plasma (systemic) following oral dose in rats at 0.25 hr; type: ADME, organism-based; conditions: rat; how it was run: as §1
[5] = Concentration in plasma (systemic) following oral dose in rats at 1 hr; type: ADME, organism-based; conditions: rat; how it was run: as §1
[6] = Concentration in plasma (systemic) following oral dose in rats at 2 hr; type: ADME, organism-based; conditions: rat; how it was run: as §1
[7] = Concentration in plasma (systemic) following oral dose in mouse at 0.25 hr; type: ADME, organism-based
How it was run: (§2)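 Oral gavage in CD1 mice at 50 mg/kg, vehicle 5% PEG-400/5% Tween-80/90% water, 10 mL/kg. At each time point mice were CO2-anesthetized and bled by cardiac puncture at sacrifice. Samples were heparinized, kept at 0 °C for up to 2 h, then centrifuged to plasma. Plasma proteins were precipitated with acetonitrile and analyzed by HPLC.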

[8] = Concentration in plasma (systemic) following oral dose in mouse at 1 hr; type: ADME, organism-based; how it was run: as §2
[9] = Concentration in plasma (systemic) following oral dose in mouse at 24 hr; type: ADME, organism-based; how it was run: as §2
[10] = Concentration in plasma (systemic) following oral dose in mouse at 2 hr; type: ADME, organism-based; how it was run: as §2
[11] = Concentration in plasma (systemic) following oral dose in mouse at 4 hr; type: ADME, organism-based; how it was run: as §2
[12] = Concentration in plasma (systemic) following oral dose in mouse at 6 hr; type: ADME, organism-based; how it was run: as §2
Glucagon receptor [13] = molecular target: T1, Glucagon receptor (Mus musculus, UniProt Q61606); assay: Binding affinity towards glucagon receptor determined by reduction in binding of 125 I-glucagon to the murine glucagon receptor (mGLUR) expressed on CHO cells in presence of Mg+2; type: cell-based
How it was run: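 Mg2+ added at 5 mM, a physiological level, to the binding medium. IC50 reported in µM, with the number of determinations noted; where no IC50 was reached, percent inhibition is given at a single tested concentration.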

Glucagon receptor [14] = molecular target: T1, Glucagon receptor; assay: Binding affinity towards glucagon receptor determined by reduction in binding of [125I]glucagon to the murine glucagon receptor (GGR) expressed on CHO cells in absence of Mg+2; type: cell-based
Glucagon receptor [15] = molecular target: T2, Glucagon receptor (Homo sapiens, UniProt P47871); assay: biochemical; type: cell-based, CHO
Glucagon receptor [16] = molecular target: T2, Glucagon receptor; assay: Binding affinity towards glucagon receptor determined by reduction in binding of [125I]glucagon to the human glucagon receptor (GGR) expressed on CHO cells in presence of Mg+2; type: cell-based
How it was run: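 Radioligand binding to the glucagon receptor was run with 5 mM Mg2+ added, described as a physiological concentration.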

[17] = molecular target: Mitogen-activated protein kinase 14 (Homo sapiens, UniProt Q16539); assay: Inhibitory activity against p38-alpha kinase
[18] = Selectivity ratio between the binding value of human glucagon receptor (GGR) with Mg+2 and the value of p38 kinase
Glucagon receptor [19] = molecular target: T1, Glucagon receptor; assay: Binding affinity towards glucagon receptor determined by reduction in binding of 125 I-glucagon to the murine glucagon receptor (mGLUR) expressed on CHO cells in absence of Mg; type: cell-based
[20] = molecular target: Glucagon receptor (Mus musculus) (UniProt Q61606); assay: Binding affinity towards glucagon receptor determined by reduction in binding of 125 I-glucagon to the murine glucagon receptor (mGLUR) expressed on CHO cells in presence of Mg+2 at 1 uM; type: cell-based
Sequence of Glucagon receptor (Mus musculus) (Q61606 whole entry): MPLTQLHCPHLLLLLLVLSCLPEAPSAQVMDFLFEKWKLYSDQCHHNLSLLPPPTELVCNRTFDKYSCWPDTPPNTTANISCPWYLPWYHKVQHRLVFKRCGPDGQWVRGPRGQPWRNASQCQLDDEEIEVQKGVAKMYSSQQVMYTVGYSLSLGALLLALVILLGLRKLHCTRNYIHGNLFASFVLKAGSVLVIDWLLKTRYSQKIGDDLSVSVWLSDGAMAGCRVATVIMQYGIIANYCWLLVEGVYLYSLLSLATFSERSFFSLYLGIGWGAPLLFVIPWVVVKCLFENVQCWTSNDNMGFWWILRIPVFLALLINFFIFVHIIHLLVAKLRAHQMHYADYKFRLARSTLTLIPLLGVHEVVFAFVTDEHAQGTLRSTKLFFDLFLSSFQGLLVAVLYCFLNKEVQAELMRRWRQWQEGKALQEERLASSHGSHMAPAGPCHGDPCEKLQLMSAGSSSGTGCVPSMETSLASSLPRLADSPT

T2 sequence (P47871 whole entry): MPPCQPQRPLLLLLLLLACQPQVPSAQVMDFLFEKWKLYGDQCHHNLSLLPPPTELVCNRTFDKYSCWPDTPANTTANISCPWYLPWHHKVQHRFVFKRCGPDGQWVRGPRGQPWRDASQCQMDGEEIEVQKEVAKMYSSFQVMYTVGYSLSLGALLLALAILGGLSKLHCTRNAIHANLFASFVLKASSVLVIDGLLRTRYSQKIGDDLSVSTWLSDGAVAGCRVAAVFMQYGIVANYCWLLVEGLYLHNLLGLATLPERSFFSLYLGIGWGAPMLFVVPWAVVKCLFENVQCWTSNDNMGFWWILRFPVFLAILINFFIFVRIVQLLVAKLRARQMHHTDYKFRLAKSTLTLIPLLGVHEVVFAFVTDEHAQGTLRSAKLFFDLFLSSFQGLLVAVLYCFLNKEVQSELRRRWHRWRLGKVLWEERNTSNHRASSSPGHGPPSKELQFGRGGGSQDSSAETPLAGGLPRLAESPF
T1 sequence (Q61606 whole entry): as the sequence (Q61606 whole entry) above
Sequence of Mitogen-activated protein kinase 14 (Q16539 whole entry): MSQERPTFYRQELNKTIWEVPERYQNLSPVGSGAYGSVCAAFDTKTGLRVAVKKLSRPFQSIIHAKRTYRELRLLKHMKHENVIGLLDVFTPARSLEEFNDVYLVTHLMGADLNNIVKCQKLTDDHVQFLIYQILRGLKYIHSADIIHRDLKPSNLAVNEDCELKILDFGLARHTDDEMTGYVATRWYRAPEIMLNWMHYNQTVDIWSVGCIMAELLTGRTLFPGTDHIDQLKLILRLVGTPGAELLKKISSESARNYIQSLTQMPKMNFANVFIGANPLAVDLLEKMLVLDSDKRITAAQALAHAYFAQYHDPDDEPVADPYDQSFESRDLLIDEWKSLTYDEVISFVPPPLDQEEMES

Compound	concentration at 0.25 h [1] [µM]	concentration at 1 h [2] [µM]	concentration at 2 h [3] [µM]	concentration at 0.25 h [4] [µM]	concentration at 1 h [5] [µM]	concentration at 2 h [6] [µM]	concentration at 0.25 h [7] [µM]	concentration at 1 h [8] [µM]	concentration at 24 h [9] [µM]	concentration at 2 h [10] [µM]	concentration at 4 h [11] [µM]	concentration at 6 h [12] [µM]	IC50 (Glucagon receptor [13]) [µM]	IC50 (Glucagon receptor [14]) [µM]	IC50 (Glucagon receptor [15]) [µM]	IC50 (Glucagon receptor [16]) [µM]	IC50 [17] [µM]	Ratio [18]	IC50 (Glucagon receptor [19]) [µM]	inhibition [20] [%]
CCCOc1ccc(Br)cc1-c1cc(-c2ccc(Cl)cc2)[nH]c1-c1ccncc1	0.025	1.24	1.4	0.009	0.59	0.84	1.7	15.2	0.7	11.7	16.5	13.1	0.25	0.037	0.007	0.17	1.44	0.12		
Clc1ccc(-c2cc(-c3cccc(Br)c3)c(-c3ccncc3)[nH]2)cc1															0.15	1.7	0.08	21.2	0.23	48
